# Assay results from different studies.
# Each line is one published result; the experiments were not run side by side.
# Organism: Pseudomonas aeruginosa
SMILES,test,system,conditions,quantity,value
ONCc1cc(F)cc(F)c1,microbial growth,ATCC15692,8 h,MIC50,150 µg/mL
C[C@@H](O)[C@H]1C(=O)N2C(C(=O)O)=C(S[C@@H]3CN[C@H](C(=O)N(C)C)C3)[C@H](C)[C@H]12,microbial growth,PAO1,,MIC90,0.25 µg/mL
CCCCCCCCCCCC(=O)OC[C@H]1O[C@@H](n2cc(C)c(=O)[nH]c2=O)C[C@@H]1O,"microbial killing, broth dilution",,,MBC,16 µg/mL
CC1(C)S[C@@H]2[C@H](NC(=O)[C@H](N)c3ccccc3)C(=O)N2[C@H]1C(=O)O,"microbial growth, well diffusion",ATCC27853,60000 µg/mL,inhibition zone,32 mm
CSc1ccc(/C=C/c2cc(/C=C3\Sc4ccccc4N3CCCN3CCCC3)c3ccccc3[n+]2C)cc1.[I-],"microbial growth, broth dilution",ATCCBAA2108,drug-resistant strain,MIC,64 µg/mL
O=C(Nc1cccc(-c2cc(C(=O)O)no2)c1)Nc1ccc(Cl)c(Cl)c1,"microbial growth, broth dilution",ATCC27853,,MIC,> 64 µg/mL
CCCCCCCCCCCC(=O)OC[C@H]1O[C@@H](n2cc(C)c(=O)[nH]c2=O)C[C@@H]1OC(=O)c1ccc(C(C)(C)C)cc1,"microbial killing, broth dilution",,,MBC,16 µg/mL
COc1cccc(OC)c1C(=O)N[C@@H]1C(=O)N2[C@@H]1SC(C)(C)[C@@H]2C(=O)O,"microbial growth, broth dilution",ATCCBAA2108,drug-resistant strain,MIC,> 64 µg/mL
COC(=O)c1cc(-c2cccc(NC(=O)Nc3cccc(F)c3)c2)on1,"microbial growth, broth dilution",ATCC27853,,MIC,> 64 µg/mL
O=C(O)c1cn(C2CC2)c2cc(N3CCNCC3)c(F)cc2c1=O,microbial growth,K799/61,1000 µg/mL,inhibition zone,33.5 mm
